Measured values published in ChEMBL document CHEMBL1145988, “A conformationally locked analogue of the anti-HIV agent stavudine. An important correlation between pseudorotation and maximum amplitude” (J Med Chem, 2003).
pEC50, pIC50: −log10 of the molar value.

Tests used:
[1] = biological target: Human immunodeficiency virus type 1 reverse transcriptase (Human immunodeficiency virus 1, UniProt Q72547); test: Inhibitory concentration required against Reverse transcriptase (RT)
In short: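 Wild-type HIV-1 RT (1.0 μg) extends -47 primer annealed to single-stranded M13mp18 DNA. Run 30 min at 37 °C, then TCA-precipitated, filtered, scintillation counted; duplicate.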

CCRF-CEM [2] = test: Cytostatic concentration required to inhibit Human T-Lymphocyte (CEM) cells proliferation caused by HIV-1 (IIIB); type: functional
In short: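 CEM cell proliferation measured; value is concentration inhibiting proliferation by 50%.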

CCRF-CEM [3] = test: Effective concentration required to protect Human T-Lymphocyte (CEM) cells against cytopathogenicity of HIV-1 (IIIB); type: functional, cell-based
In short: (§1)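 CEM cells at 4.5×10^5 cells/mL infected with 100 CCID50/mL of HIV-1 or HIV-2, then mixed 1:1 with compound dilutions (final 200, 40, 8, 0.32, 0.062 μg/mL) and held at 37 °C. Syncytia counted microscopically after 4–5 days. EC50 is the concentration preventing syncytium formation by 50%.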

[4] = Effective concentration required to inhibit P24 antigen production in PHA-PBM cells exposed to HIV-1 LAI; type: functional, cell-based; conditions: Homo sapiens, PBMC
In short: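 PHA-stimulated PBM cells at 1×10^6/mL exposed to 50 TCID50 HIV-1 LAI with 10-fold serial drug dilutions, triplicate. p24 antigen measured by radioimmunoassay after 7 days of culture. EC50 set against p24 in drug-free controls.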

MT4 = test: Effective concentration required to protect MT-4 cells against cytopathogenicity of HIV-1 LAI; type: functional, cell-based; conditions: Homo sapiens
In short: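 MT-4 cells (3×10^4) exposed to 100 TCID50 HIV-1 LAI and cultured with compound. Viability read by MTT assay on day 5. EC50 taken as 50% protection against cytopathogenicity; duplicate assays.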

CCRF-CEM [5] = test: Effective concentration required to protect Human T-Lymphocyte (CEM) cells against cytopathogenicity of HIV-2 (ROD); type: functional, cell-based; in short: as §1
MT2 = test: Effective concentration required to protect MT-2 cells against cytopathogenicity of HIV-1 LAI; type: functional, cell-based; conditions: Homo sapiens
In short: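 MT-2 cells (2×10^3) challenged with 100 TCID50 HIV-1 LAI and cultured with compound. MTT read-out on day 7 gives EC50 for 50% protection; run in duplicate.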

CCRF-CEM [6] = test: Effective concentration required to protect activity Human CEM/TK- cells against cytopathogenicity of HIV virus; type: functional, cell-based

Compound	pIC50 [1]	CC50 (CCRF-CEM [2])	pEC50 (CCRF-CEM [3])	pEC50 [4]	pEC50 (MT4)	pEC50 (CCRF-CEM [5])	pEC50 (MT2)	pEC50 (CCRF-CEM [6])
Cc1cn([C@H]2C=C[C@@H](COP(=O)(O)OP(=O)(O)OP(=O)(O)O)O2)c(=O)[nH]c1=O	7.10							
Cc1cn([C@H]2C=C[C@]3(CO)C[C@H]23)c(=O)[nH]c1=O		> 250000 nM	6.02	7.22	5.16	5.84	5.21	< 3.60
Cc1cn([C@H]2C=C[C@]3(COP(=O)(O)OP(=O)(O)OP(=O)(O)O)C[C@H]23)c(=O)[nH]c1=O	6.19							
Cc1cn([C@H]2C=C[C@@H](CO)O2)c(=O)[nH]c1=O [STAVUDINE]		93000 nM	6.68	7.40	6.15	6.40	5.74	4.57
Cc1cn([C@H]2C[C@H](N=[N+]=[N-])[C@@H](CO)O2)c(=O)[nH]c1=O [ZIDOVUDINE]					7.70		7.52	
